Experiment [1] deals with T1, Dual specificity mitogen-activated protein kinase kinase 6 (Homo sapiens) (UniProt P52564).
T1 sequence (whole entry): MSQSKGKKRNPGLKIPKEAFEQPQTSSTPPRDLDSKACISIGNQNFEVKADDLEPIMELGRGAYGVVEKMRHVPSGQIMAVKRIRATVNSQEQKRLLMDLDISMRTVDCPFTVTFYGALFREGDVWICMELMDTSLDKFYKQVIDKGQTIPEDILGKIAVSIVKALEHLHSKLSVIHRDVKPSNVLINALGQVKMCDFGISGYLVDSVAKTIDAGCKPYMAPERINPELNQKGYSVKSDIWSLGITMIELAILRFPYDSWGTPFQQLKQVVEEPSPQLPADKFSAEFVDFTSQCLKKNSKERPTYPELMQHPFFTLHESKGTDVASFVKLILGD
In words: Inhibition of MAP2K6 in human HeLa cells lysate at 10 uM pre incubated for 15 mins followed by ADP acyl phosphate probe addition and measured after 10 mins by LC-MS/MS analysis relative to control. The conditions noted are these: time 25.0 min. It is filed as subcellular.

The test system of another experiment is HeLa. The experiment can be described thus: Antiproliferative activity against human HeLa cells over expressing BMK1 assessed as reduction in cell viability at 5 uM after 48 hrs by MTT assay. The experiment is classed as functional, cell-based. The procedure, abridged:
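HeLa cells were infected with empty adenovirus or adenovirus encoding dominant-negative BMK1(AEF). After 24 hr they were treated with or without 5 μM drug for 48 hr and read by MTT. % growth inhibition = (1 − MTT of group / MTT of Ad-EV-only cells) × 100. n = 3.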
A general note: Formazan colour is commonly taken as a measure of viable cells.

For experiment [2], the target named is Ribosomal protein S6 kinase alpha-1 (Homo sapiens, UniProt Q15418). The experiment can be described thus: Inhibition of RSK1 domain 2 K1 site in human HeLa cells lysate at 10 uM pre incubated for 15 mins followed by ADP acyl phosphate probe addition and measured after 10 mins by LC-MS/MS analysis relative to control. The experiment is classed as subcellular. The conditions noted are these: time 25.0 min.
Ribosomal protein S6 kinase alpha-1, sequence (Q15418 whole entry, the tested form may be a part): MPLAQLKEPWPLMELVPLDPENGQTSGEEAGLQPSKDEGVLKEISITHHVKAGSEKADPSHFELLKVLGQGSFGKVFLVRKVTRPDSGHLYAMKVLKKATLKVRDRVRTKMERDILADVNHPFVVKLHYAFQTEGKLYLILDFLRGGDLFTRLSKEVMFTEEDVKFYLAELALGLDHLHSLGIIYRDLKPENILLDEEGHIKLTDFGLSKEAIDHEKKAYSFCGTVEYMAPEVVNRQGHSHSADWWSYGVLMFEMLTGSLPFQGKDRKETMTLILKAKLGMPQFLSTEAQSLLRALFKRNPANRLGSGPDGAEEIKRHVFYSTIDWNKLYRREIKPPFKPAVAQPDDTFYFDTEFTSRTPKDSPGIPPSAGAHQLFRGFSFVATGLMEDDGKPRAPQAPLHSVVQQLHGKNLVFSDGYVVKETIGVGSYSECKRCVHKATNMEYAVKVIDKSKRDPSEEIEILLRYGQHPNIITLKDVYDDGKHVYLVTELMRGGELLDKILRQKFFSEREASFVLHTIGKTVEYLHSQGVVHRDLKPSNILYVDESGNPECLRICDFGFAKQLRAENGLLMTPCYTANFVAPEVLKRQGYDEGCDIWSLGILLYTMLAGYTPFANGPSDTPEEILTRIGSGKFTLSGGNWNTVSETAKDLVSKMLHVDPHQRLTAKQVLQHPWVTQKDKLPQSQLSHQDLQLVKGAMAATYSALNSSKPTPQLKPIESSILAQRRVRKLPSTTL

The target in experiment [3] is T2, Serine/threonine-protein kinase ULK3 (Homo sapiens) (UniProt Q6PHR2).
T2 sequence (whole entry): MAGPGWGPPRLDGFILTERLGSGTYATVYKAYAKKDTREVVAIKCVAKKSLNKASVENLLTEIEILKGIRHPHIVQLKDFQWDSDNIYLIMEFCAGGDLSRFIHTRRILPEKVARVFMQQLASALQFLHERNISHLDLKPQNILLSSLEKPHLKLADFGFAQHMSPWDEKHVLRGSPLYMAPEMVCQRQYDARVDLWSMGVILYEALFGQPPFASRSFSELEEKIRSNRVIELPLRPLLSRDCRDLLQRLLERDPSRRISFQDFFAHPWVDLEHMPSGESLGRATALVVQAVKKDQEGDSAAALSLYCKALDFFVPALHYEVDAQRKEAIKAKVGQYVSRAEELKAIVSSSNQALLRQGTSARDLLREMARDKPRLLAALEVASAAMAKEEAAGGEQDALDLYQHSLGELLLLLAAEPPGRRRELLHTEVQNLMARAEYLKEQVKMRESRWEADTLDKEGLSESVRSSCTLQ
The experiment can be described thus: Inhibition of ULK3 in human HeLa cells lysate at 50 uM pre incubated for 15 mins followed by ADP acyl phosphate probe addition and measured after 10 mins by LC-MS/MS analysis relative to control. The following applies: time 25.0 min. The experiment is classed as subcellular.

The nature of experiment [4]: Inhibition of MST4/YSK1 in human HeLa cells lysate at 2 uM pre incubated for 15 mins followed by ATP acyl phosphate probe addition and measured after 10 mins by LC-MS/MS analysis relative to control. The conditions noted are these: 25 min, condition cancer.
Experiment [5] addresses T1, Dual specificity mitogen-activated protein kinase kinase 6 (Homo sapiens). The experiment can be described thus: Inhibition of MAP2K6 in human HeLa cells lysate at 2 uM pre incubated for 15 mins followed by ADP acyl phosphate probe addition and measured after 10 mins by LC-MS/MS analysis relative to control. The following applies: time 25.0 min. The experiment is classed as subcellular.

The target of experiment [6] is Epidermal growth factor receptor (Homo sapiens, UniProt P00533). In words: Inhibition of EGFR in human HeLa cells lysate pre incubated for 15 mins followed by ADP acyl phosphate probe addition and measured after 10 mins by LC-MS/MS analysis. The experiment is classed as subcellular.
Epidermal growth factor receptor, sequence (P00533 whole entry): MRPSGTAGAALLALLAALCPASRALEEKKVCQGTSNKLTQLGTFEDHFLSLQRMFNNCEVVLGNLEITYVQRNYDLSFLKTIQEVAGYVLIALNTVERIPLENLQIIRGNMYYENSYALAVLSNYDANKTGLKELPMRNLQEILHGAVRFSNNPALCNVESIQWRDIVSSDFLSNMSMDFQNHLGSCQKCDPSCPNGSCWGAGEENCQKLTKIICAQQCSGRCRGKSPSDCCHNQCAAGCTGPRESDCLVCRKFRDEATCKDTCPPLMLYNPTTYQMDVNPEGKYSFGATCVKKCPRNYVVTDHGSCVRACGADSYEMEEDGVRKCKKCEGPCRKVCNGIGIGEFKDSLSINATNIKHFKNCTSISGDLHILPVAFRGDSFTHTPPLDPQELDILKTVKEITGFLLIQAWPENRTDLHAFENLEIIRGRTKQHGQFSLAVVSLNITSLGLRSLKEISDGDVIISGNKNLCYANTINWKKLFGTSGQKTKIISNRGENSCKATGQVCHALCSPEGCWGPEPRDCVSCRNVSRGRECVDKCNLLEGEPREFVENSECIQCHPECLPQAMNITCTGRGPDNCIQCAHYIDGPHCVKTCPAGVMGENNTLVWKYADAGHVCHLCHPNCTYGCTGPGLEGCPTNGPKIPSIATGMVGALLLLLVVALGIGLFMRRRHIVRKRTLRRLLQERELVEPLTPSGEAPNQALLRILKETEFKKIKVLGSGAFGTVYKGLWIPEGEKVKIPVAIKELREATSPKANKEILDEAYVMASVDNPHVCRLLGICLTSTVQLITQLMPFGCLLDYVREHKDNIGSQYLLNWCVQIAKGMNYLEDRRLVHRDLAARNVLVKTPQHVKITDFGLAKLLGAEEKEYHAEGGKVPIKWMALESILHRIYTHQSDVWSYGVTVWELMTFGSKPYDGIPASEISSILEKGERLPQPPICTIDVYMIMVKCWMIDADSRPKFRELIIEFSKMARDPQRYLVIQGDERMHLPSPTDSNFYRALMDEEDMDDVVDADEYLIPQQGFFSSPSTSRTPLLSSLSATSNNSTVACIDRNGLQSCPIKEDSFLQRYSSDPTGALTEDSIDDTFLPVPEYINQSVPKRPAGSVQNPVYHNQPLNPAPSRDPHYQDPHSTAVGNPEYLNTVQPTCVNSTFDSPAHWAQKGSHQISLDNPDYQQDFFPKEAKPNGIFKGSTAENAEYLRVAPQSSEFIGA
Experiment [7] addresses Serine/threonine-protein kinase mTOR (Homo sapiens, UniProt P42345). In words: Inhibition of FRAP in human HeLa cells lysate pre incubated for 15 mins followed by ATP acyl phosphate probe addition and measured after 10 mins by LC-MS/MS analysis. It is filed as subcellular.
For experiment [8], the target named is T3, Serine/threonine-protein kinase tousled-like 1 (Homo sapiens) (UniProt Q9UKI8).
T3 sequence (whole entry): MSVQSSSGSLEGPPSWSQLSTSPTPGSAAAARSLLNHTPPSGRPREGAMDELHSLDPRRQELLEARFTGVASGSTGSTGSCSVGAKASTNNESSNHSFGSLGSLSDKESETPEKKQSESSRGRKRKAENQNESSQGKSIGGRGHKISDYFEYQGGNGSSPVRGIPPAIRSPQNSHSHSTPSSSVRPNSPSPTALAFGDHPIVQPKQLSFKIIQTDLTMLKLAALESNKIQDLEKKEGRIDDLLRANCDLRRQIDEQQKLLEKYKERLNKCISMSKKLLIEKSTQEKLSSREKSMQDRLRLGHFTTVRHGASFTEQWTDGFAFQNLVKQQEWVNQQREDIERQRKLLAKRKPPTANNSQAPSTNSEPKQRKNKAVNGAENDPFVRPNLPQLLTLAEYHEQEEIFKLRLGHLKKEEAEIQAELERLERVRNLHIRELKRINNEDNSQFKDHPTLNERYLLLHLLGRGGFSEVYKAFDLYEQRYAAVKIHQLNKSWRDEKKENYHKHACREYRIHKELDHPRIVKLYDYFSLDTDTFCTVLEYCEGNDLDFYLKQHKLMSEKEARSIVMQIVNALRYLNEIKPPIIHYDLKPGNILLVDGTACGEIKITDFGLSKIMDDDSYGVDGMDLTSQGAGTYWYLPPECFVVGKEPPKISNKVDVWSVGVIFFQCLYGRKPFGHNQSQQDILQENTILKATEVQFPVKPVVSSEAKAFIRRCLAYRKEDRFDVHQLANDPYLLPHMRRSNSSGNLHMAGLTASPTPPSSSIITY
In words: Inhibition of TLK1 in human HeLa cells lysate at 50 uM pre incubated for 15 mins followed by ADP acyl phosphate probe addition and measured after 10 mins by LC-MS/MS analysis relative to control. The conditions noted are these: time 25.0 min. It is filed as subcellular.

The target in experiment [9] is Tyrosine-protein kinase ABL (Homo sapiens, UniProt P00519+P42684). The experiment can be described thus: Inhibition of ABL1/2 in human HeLa cells lysate at 2 uM pre incubated for 15 mins followed by ATP acyl phosphate probe addition and measured after 10 mins by LC-MS/MS analysis relative to control. It is filed as subcellular. The conditions noted are these: time 25.0 min. The essentials:
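HeLa cell lysates (5 mg/mL total protein) were preincubated with inhibitor at 0, 0.8, 2, 10 or 50 μM for 15 min. ATP or ADP acylphosphate probe was then added (5 μM final) for 10 min, and reactions were stopped with urea. Up to four fragment ions per kinase probe-peptide were quantified by targeted MS. % inhibition was taken relative to untreated lysate. Run in duplicate.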

Experiment [10] addresses Serine/threonine-protein kinase Nek9 (Homo sapiens, UniProt Q8TD19). In words: Inhibition of NEK9 in human HeLa cells lysate pre incubated for 15 mins followed by ATP acyl phosphate probe addition and measured after 10 mins by LC-MS/MS analysis. It is filed as subcellular.

The text below walks through data of ChEMBL document CHEMBL5661979, “Pharmacological inhibition of BMK1 suppresses tumor growth through promyelocytic leukemia protein” (Cancer Cell, 2010).

The source made the active and inactive calls. No cut-off for these calls is given here. Some results are limits rather than exact numbers.

Tyrosine-protein kinase ABL, sequence (P00519 whole entry, looked up, the tested form may be a part): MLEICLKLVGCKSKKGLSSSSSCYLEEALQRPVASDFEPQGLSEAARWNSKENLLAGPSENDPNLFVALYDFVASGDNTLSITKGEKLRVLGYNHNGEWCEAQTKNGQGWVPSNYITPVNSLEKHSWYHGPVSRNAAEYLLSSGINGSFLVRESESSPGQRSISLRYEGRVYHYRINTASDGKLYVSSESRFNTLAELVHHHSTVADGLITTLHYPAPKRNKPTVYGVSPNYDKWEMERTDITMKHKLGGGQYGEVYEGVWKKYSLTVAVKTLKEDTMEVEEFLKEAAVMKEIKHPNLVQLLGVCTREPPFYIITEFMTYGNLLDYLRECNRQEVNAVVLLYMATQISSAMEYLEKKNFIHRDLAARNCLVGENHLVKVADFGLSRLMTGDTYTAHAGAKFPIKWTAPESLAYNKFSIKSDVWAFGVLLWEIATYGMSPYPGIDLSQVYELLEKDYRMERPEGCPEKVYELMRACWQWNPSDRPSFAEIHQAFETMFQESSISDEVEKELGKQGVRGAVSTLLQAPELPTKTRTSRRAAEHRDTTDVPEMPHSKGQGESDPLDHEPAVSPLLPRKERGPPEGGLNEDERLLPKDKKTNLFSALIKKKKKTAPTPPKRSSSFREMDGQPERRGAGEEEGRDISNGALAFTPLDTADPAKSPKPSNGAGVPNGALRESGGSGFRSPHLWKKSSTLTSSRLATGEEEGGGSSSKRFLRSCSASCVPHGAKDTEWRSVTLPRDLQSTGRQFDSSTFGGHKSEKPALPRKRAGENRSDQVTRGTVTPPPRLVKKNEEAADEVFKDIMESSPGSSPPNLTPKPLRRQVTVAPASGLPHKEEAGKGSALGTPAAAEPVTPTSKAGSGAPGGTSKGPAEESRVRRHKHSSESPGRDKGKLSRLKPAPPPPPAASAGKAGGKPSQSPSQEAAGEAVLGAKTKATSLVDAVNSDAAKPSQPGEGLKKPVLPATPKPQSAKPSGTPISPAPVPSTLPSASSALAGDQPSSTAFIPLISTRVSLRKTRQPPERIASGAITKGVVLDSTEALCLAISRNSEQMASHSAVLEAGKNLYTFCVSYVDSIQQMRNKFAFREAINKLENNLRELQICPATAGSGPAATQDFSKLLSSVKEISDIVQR
Tyrosine-protein kinase ABL, sequence (P42684 whole entry, looked up, the tested form may be a part): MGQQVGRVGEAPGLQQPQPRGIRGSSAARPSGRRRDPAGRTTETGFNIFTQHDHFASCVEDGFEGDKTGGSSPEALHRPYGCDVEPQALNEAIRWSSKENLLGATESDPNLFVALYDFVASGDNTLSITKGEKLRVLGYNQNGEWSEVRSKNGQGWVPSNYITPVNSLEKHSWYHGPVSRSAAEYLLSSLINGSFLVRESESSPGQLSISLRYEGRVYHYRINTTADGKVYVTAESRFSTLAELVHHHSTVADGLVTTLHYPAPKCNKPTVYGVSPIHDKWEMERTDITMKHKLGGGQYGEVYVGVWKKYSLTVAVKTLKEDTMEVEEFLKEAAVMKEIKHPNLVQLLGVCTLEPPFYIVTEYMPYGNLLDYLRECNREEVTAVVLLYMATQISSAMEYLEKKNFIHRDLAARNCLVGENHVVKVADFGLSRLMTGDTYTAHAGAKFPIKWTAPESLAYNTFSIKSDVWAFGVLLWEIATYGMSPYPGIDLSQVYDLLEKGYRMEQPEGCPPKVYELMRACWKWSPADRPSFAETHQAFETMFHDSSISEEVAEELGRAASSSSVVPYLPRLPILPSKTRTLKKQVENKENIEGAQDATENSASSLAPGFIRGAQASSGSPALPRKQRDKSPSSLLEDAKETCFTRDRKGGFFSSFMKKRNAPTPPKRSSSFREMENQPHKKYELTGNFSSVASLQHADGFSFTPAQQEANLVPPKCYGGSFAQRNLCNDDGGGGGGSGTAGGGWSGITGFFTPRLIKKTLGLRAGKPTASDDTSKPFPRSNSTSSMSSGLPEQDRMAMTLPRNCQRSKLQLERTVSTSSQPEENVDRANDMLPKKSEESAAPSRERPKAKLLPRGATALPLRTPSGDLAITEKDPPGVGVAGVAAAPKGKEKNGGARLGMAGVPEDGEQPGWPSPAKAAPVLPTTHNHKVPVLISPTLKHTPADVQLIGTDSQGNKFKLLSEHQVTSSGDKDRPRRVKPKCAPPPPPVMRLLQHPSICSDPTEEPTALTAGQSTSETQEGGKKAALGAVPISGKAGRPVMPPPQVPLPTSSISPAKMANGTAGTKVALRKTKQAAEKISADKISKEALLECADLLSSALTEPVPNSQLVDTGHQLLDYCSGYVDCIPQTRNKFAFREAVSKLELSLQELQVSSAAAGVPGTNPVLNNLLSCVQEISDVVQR

With `CCOc1cc(N2CCC(O)CC2)ccc1Nc1ncc2c(n1)N(C)c1ccccc1C(=O)N2C`, the inhibition (in general, the relative decrease from the control value, in per cent) in [1] is 5.6%; in experiment [2] it was 23.4%; in experiment [3], 19.4%; in [5] it was 6.7%; in [8], -4.5%; in experiment [9] it was 11.5%. In addition, the result in the experiment with HeLa was Active. The inhibition at 2 µM in experiment [4] was -6.9%. Moreover, the IC50 in experiment [6], in experiment [7] and in experiment [10] was more than 50 µM throughout.
